ChEMBL document CHEMBL1153829, “Exploiting chemical libraries, structure, and genomics in the search for kinase inhibitors” (Science, 1998)
The source made the active and inactive calls. Unless noted, the rule behind the calls is not given here.

Legend:
Saccharomyces cerevisiae [1] = assay: Induction of YAL061W gene expression in delta snq2, delta pdr5 and delta erg6 knock out yeast YRP1 at 25 µM after 2 hrs by high-density oligonucleotide array; format: functional, organism-based; conditions: 25 M
Outline: (§1)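 Drug-sensitized yeast strain grown to late logarithmic phase, then exposed to 25 μM inhibitor for 2 h. Polyadenylated mRNA was isolated and converted to biotin-labeled cRNA, which was hybridized to a set of four arrays carrying over 260,000 25-nucleotide oligomers. Transcripts changing more than twofold were scored, from triplicate hybridizations in each of two independent experiments.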

Saccharomyces cerevisiae [2] = assay: Effect on YGL121C gene expression in delta snq2, delta pdr5 and delta erg6 knock out yeast YRP1 bearing cdc28-4 mutant allele assessed as change in mRNA level at 25 µM after 2 hrs by high-density oligonucleotide array; format: functional, organism-based; conditions: 25 M
Saccharomyces cerevisiae [3] = assay: Effect on YHR143W gene expression in delta snq2, delta pdr5 and delta erg6 knock out yeast YRP1 assessed as change in mRNA level at 25 µM after 2 hrs by high-density oligonucleotide array; format: functional, organism-based; conditions: 25 M
Outline: (§2)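 Drug-sensitized S. cerevisiae cultures grown to late logarithmic phase, then exposed to 25 μM inhibitor for 2 h. Polyadenylated mRNA isolated, converted to biotin-labeled cRNA and hybridized to a set of four high-density arrays carrying more than 260,000 25-nucleotide oligomers. Transcripts scored as changed when they shifted more than twofold in triplicate hybridizations for each of two independent experiments.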

Saccharomyces cerevisiae [4] = assay: Increase in YBR296c mRNA level in delta snq2, delta pdr5 and delta erg6 knock out yeast YRP1 at 25 µM after 2 hrs by high-density oligonucleotide array; format: functional, organism-based; conditions: 25 M; outline: as §2
Saccharomyces cerevisiae [5] = assay: Effect on YNR009w gene expression in delta snq2, delta pdr5 and delta erg6 knock out yeast YRP1 assessed as change in mRNA level at 25 µM after 2 hrs by high-density oligonucleotide array; format: functional, organism-based; outline: as §2
Saccharomyces cerevisiae [6] = assay: Effect on ATR1 gene expression in delta snq2, delta pdr5 and delta erg6 knock out yeast YRP1 bearing cdc28-4 mutant allele assessed as change in mRNA level at 25 µM after 2 hrs by high-density oligonucleotide array; format: functional, organism-based
Saccharomyces cerevisiae [7] = assay: Downregulation of EGT2 mRNA expression in delta snq2, delta pdr5 and delta erg6 knock out yeast YRP1 at 25 µM after 2 hrs by high-density oligonucleotide array; format: functional, organism-based; conditions: 25 M; outline: as §2
Saccharomyces cerevisiae [8] = assay: Effect on HTA2 gene expression in delta snq2, delta pdr5 and delta erg6 knock out yeast YRP1 bearing cdc28-4 mutant allele assessed as change in mRNA level at 25 µM after 2 hrs by high-density oligonucleotide array; format: functional, organism-based
Saccharomyces cerevisiae [9] = assay: Growth inhibition of delta snq2, delta pdr5 and delta erg6 knock out yeast YRP1 assessed as synchronization by FACS analysis; format: functional, organism-based
Saccharomyces cerevisiae [10] = assay: Effect on YLR311C gene expression in delta snq2, delta pdr5 and delta erg6 knock out yeast YRP1 bearing cdc28-4 mutant allele assessed as change in mRNA level at 25 µM after 2 hrs by high-density oligonucleotide array; format: functional, organism-based; conditions: 25 M
Saccharomyces cerevisiae [11] = assay: Effect on YCL009c gene expression in delta snq2, delta pdr5 and delta erg6 knock out yeast YRP1 bearing cdc28-4 mutant allele assessed as change in mRNA level at 25 µM after 2 hrs by high-density oligonucleotide array; format: functional, organism-based
Saccharomyces cerevisiae [12] = assay: Upregulation of GSC2 gene expression in delta snq2, delta pdr5 and delta erg6 knock out yeast YRP1 at 25 µM after 2 hrs by high-density oligonucleotide array; format: functional, organism-based; conditions: 25 M; outline: as §1
Saccharomyces cerevisiae [13] = assay: Effect on YGR043C gene expression in delta snq2, delta pdr5 and delta erg6 knock out yeast YRP1 assessed as change in mRNA level at 25 µM after 2 hrs by high-density oligonucleotide array; format: functional, organism-based; outline: as §2
Saccharomyces cerevisiae [14] = assay: Effect on TFS1 gene expression in delta snq2, delta pdr5 and delta erg6 knock out yeast YRP1 assessed as change in mRNA level at 25 µM after 2 hrs by high-density oligonucleotide array; format: functional, organism-based; outline: as §2
Saccharomyces cerevisiae [15] = assay: Increase in PHO5 mRNA level in delta snq2, delta pdr5 and delta erg6 knock out yeast YRP1 at 25 µM after 2 hrs by high-density oligonucleotide array; format: functional, organism-based; outline: as §2
Saccharomyces cerevisiae [16] = assay: Effect on YER037w gene expression in delta snq2, delta pdr5 and delta erg6 knock out yeast YRP1 bearing cdc28-4 mutant allele assessed as change in mRNA level at 25 µM after 2 hrs by high-density oligonucleotide array; format: functional, organism-based
Saccharomyces cerevisiae [17] = assay: Upregulation of PDR15 gene expression in delta snq2, delta pdr5 and delta erg6 knock out yeast YRP1 at 25 µM after 2 hrs by high-density oligonucleotide array; format: functional, organism-based; conditions: 25 M; outline: as §1
Saccharomyces cerevisiae [18] = assay: Downregulation of CLB1 mRNA expression in delta snq2, delta pdr5 and delta erg6 knock out yeast YRP1 at 25 µM after 2 hrs by high-density oligonucleotide array; format: functional, organism-based; conditions: 25 M; outline: as §2
Saccharomyces cerevisiae [19] = assay: Effect on FAR1 gene expression in delta snq2, delta pdr5 and delta erg6 knock out yeast YRP1 assessed as change in mRNA level at 25 µM after 2 hrs by high-density oligonucleotide array; format: functional, organism-based; outline: as §2
Saccharomyces cerevisiae [20] = assay: Increase in PHO81 mRNA level in delta snq2, delta pdr5 and delta erg6 knock out yeast YRP1 at 25 µM after 2 hrs by high-density oligonucleotide array; format: functional, organism-based; conditions: 25 M; outline: as §2
Saccharomyces cerevisiae [21] = assay: Effect on YOL155C gene expression in delta snq2, delta pdr5 and delta erg6 knock out yeast YRP1 bearing cdc28-4 mutant allele assessed as change in mRNA level at 25 µM after 2 hrs by high-density oligonucleotide array; format: functional, organism-based
Saccharomyces cerevisiae [22] = assay: Effect on YDR281C gene expression in delta snq2, delta pdr5 and delta erg6 knock out yeast YRP1 bearing cdc28-4 mutant allele assessed as change in mRNA level at 25 µM after 2 hrs by high-density oligonucleotide array; format: functional, organism-based
Saccharomyces cerevisiae [23] = assay: Decrease in RPL4A mRNA level in delta snq2, delta pdr5 and delta erg6 knock out yeast YRP1 at 25 µM after 2 hrs by high-density oligonucleotide array; format: functional; outline: as §2
Saccharomyces cerevisiae [24] = assay: Induction of YPR184W gene expression in delta snq2, delta pdr5 and delta erg6 knock out yeast YRP1 at 25 µM after 2 hrs by high-density oligonucleotide array; format: functional, organism-based; outline: as §1
Saccharomyces cerevisiae [25] = assay: Effect on ZMS1 gene expression in delta snq2, delta pdr5 and delta erg6 knock out yeast YRP1 bearing cdc28-4 mutant allele assessed as change in mRNA level at 25 µM after 2 hrs by high-density oligonucleotide array; format: functional, organism-based; conditions: 25 M
Saccharomyces cerevisiae [26] = assay: Effect on YBR147w gene expression in delta snq2, delta pdr5 and delta erg6 knock out yeast YRP1 bearing cdc28-4 mutant allele assessed as change in mRNA level at 25 µM after 2 hrs by high-density oligonucleotide array; format: functional, organism-based
Saccharomyces cerevisiae [27] = assay: Induction of PGM2 gene expression in delta snq2, delta pdr5 and delta erg6 knock out yeast YRP1 at 25 µM after 2 hrs by high-density oligonucleotide array; format: functional, organism-based; conditions: 25 M; outline: as §1
Saccharomyces cerevisiae [28] = assay: Upregulation of HSP104 gene expression in delta snq2, delta pdr5 and delta erg6 knock out yeast YRP1 at 25 µM after 2 hrs by high-density oligonucleotide array; format: functional, organism-based; conditions: 25 M; outline: as §1
Saccharomyces cerevisiae [29] = assay: Downregulation of HTA2 mRNA expression in delta snq2, delta pdr5 and delta erg6 knock out yeast YRP1 at 25 µM after 2 hrs by high-density oligonucleotide array; format: functional, organism-based; outline: as §2
Saccharomyces cerevisiae [30] = assay: Effect on PGM2 gene expression in delta snq2, delta pdr5 and delta erg6 knock out yeast YRP1 assessed as change in mRNA level at 25 µM after 2 hrs by high-density oligonucleotide array; format: functional, organism-based; conditions: 25 M; outline: as §2
Saccharomyces cerevisiae [31] = assay: Upregulation of HSP82 gene expression in delta snq2, delta pdr5 and delta erg6 knock out yeast YRP1 at 25 µM after 2 hrs by high-density oligonucleotide array; format: functional, organism-based; outline: as §1

SMILES	Activity (Saccharomyces cerevisiae [1])	Activity (Saccharomyces cerevisiae [2])	Activity (Saccharomyces cerevisiae [3])	Activity (Saccharomyces cerevisiae [4])	Activity (Saccharomyces cerevisiae [5])	Activity (Saccharomyces cerevisiae [6])	Activity (Saccharomyces cerevisiae [7])	Activity (Saccharomyces cerevisiae [8])	Activity (Saccharomyces cerevisiae [9])	Activity (Saccharomyces cerevisiae [10])	Activity (Saccharomyces cerevisiae [11])	Activity (Saccharomyces cerevisiae [12])	Activity (Saccharomyces cerevisiae [13])	Activity (Saccharomyces cerevisiae [14])	Activity (Saccharomyces cerevisiae [15])	Activity (Saccharomyces cerevisiae [16])	Activity (Saccharomyces cerevisiae [17])	Activity (Saccharomyces cerevisiae [18])	Activity (Saccharomyces cerevisiae [19])	Activity (Saccharomyces cerevisiae [20])	also measured
CC(C)n1cnc2/c(=N/c3cccc(Cl)c3)nc(NCCO)[nH]c21	Active	Active	Active	Active	Active	Active	Active	Active	inactive	Active	Active	Active	Active	Active	Active	Active	Active	Active	Active	Active	Activity (Saccharomyces cerevisiae [21]): Active; Activity (Saccharomyces cerevisiae [22]): Active; fold change (FC) (Saccharomyces cerevisiae [23]): 3; Activity (Saccharomyces cerevisiae [24]): Active; Activity (Saccharomyces cerevisiae [25]): Active; Activity (Saccharomyces cerevisiae [26]): Active; Activity (Saccharomyces cerevisiae [27]): Active; Activity (Saccharomyces cerevisiae [28]): Active; Activity (Saccharomyces cerevisiae [29]): Active; Activity (Saccharomyces cerevisiae [30]): Active; Activity (Saccharomyces cerevisiae [31]): Active
CN1CC[C@H](c2c(O)cc(O)c3c(=O)cc(-c4ccccc4Cl)oc23)[C@H](O)C1 [ALVOCIDIB]	Active	Active	Active	Active	Active	Active	Active	Active	inactive	Active	Active	Active	Active	Active	Active	Active	Active	Active	Active	Active	Activity (Saccharomyces cerevisiae [21]): Active; Activity (Saccharomyces cerevisiae [22]): Active; fold change (FC) (Saccharomyces cerevisiae [23]): 3; Activity (Saccharomyces cerevisiae [24]): Active; Activity (Saccharomyces cerevisiae [25]): Active; Activity (Saccharomyces cerevisiae [26]): Active; Activity (Saccharomyces cerevisiae [27]): Active; Activity (Saccharomyces cerevisiae [28]): Active; Activity (Saccharomyces cerevisiae [29]): Active; Activity (Saccharomyces cerevisiae [30]): Active; Activity (Saccharomyces cerevisiae [31]): Active
